Data published in ChEMBL document CHEMBL4393708, “Pyridinylimidazoles as dual glycogen synthase kinase 3β/p38α mitogen-activated protein kinase inhibitors” (Eur J Med Chem, 2019).
In brackets after ≈: the same amount, converted by molar mass.

Legend:
[1] = molecular target: T1, Mitogen-activated protein kinase 14 (Homo sapiens, UniProt Q16539); assay: Inhibition of p38alpha MAPK (unknown origin) using ATF-2 as substrate after 1 hr by ELISA
[2] = Metabolic stability in human liver microsomes assessed as parent compound remaining after 20 mins by LC-MS analysis relative to control; format: ADME, Microsome; conditions: read-out: Stability
[3] = Metabolic stability in human liver microsomes assessed as parent compound remaining after 60 mins by LC-MS analysis relative to control; format: ADME, Microsome; conditions: read-out: Stability
[4] = Metabolic stability in human liver microsomes assessed as parent compound remaining after 120 mins by LC-MS analysis relative to control; format: ADME, Microsome; conditions: read-out: Stability
[5] = Plasma clearance in RjOrl:Swiss CD-1 mouse at 10 mg/kg, iv administered as single dose measured after 10 mins by LC-MS analysis; format: ADME, organism-based
Outline: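 Adult male mice received a single 10 mg/kg intravenous injection. Plasma was sampled at 10, 30 and 120 min after dosing. Samples were prepared and analyzed by LC-MS.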

CYP2C9 = CYP2C9 (Homo sapiens, UniProt P11712); assay: Inhibition of human recombinant CYP2C9 expressed in baculovirus infected insect cells using OOMR as substrate at 10 uM in presence of NADPH by fluorimetric analysis relative to control; format: ADME; conditions: probe OOMR
[6] = Solubility of the compound in PBS buffer at pH 7.8 after 1 hr by HPLC analysis; format: physicochemical
[7] = molecular target: Calcium/calmodulin-dependent protein kinase type II subunit alpha (Homo sapiens) (UniProt Q9UQM7); assay: Inhibition of human recombinant CAMKA2A at 1 uM using Ulight-CGSGSGRPRTSSFAEG as substrate measured after 30 mins by LANCE assay relative to control
Outline: (§1)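 Kinase panel run by an outside provider (Eurofins Cerep) in a LANCE assay, single test concentration of 1 µM, results as percent inhibition.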

[8] = molecular target: Serine/threonine-protein kinase Chk2 (Homo sapiens) (UniProt O96017); assay: Inhibition of human recombinant CHK2 at 1 uM using CREBtide as substrate incubated for 15 mins in presence of ATP by LANCE assay relative to control; outline: as §1
[9] = molecular target: Glycogen synthase kinase-3 beta (Homo sapiens, UniProt P49841); assay: Inhibition of human recombinant GSK3beta at 1 uM using Ulight-CFFKNIVTPRTPPPSQGK-amide as substrate measured after 90 mins in presence of ATP by LANCE assay relative to control; outline: as §1
[10] = molecular target: Inhibitor of nuclear factor kappa-B kinase subunit alpha (Homo sapiens) (UniProt O15111); assay: Inhibition of human recombinant IKKalpha at 1 uM using Ulight-IKappaB-alpha as substrate measured after 30 mins in presence of ATP by LANCE assay relative to control; outline: as §1
[11] = molecular target: Insulin receptor (Homo sapiens) (UniProt P06213); assay: Inhibition of human recombinant IR at 1 uM using Ulight-Poly GAT[EAY(1:1:1)]n as substrate measured after 10 mins in presence of ATP by LANCE assay relative to control; outline: as §1
[12] = molecular target: Tyrosine-protein kinase JAK3 (Homo sapiens) (UniProt P52333); assay: Inhibition of human recombinant JAK3 at 1 uM using Ulight-CAGAGAIETDKEYYTVKD as substrate measured after 60 mins in presence of ATP by LANCE assay relative to control; outline: as §1
[13] = molecular target: Mitogen-activated protein kinase 8 (Homo sapiens) (UniProt P45983); assay: Inhibition of human recombinant JNK1 at 1 uM using Ulight-CFFKNIVTPRTPPPSQGK-amide as substrate measured after 60 mins in presence of ATP by LANCE assay relative to control; outline: as §1
[14] = molecular target: Hepatocyte growth factor receptor (Homo sapiens) (UniProt P08581); assay: Inhibition of human recombinant MET at 1 uM using Ulight-CAGAGAIETDKEYYTVKD as substrate measured after 60 mins in presence of ATP by LANCE assay relative to control; outline: as §1
[15] = molecular target: MAP kinase-interacting serine/threonine-protein kinase 2 (Homo sapiens) (UniProt Q9HBH9); assay: Inhibition of human recombinant MNK2 at 1 uM using CREBtide as substrate measured after 90 mins in presence of ATP by LANCE assay relative to control; outline: as §1
[16] = molecular target: Serine/threonine-protein kinase Nek2 (Homo sapiens) (UniProt P51955); assay: Inhibition of human recombinant NEK2 at 1 uM using Ulight-FLGFTYVAP as substrate measured after 60 mins in presence of ATP by LANCE assay relative to control; outline: as §1
[17] = molecular target: Serine/threonine-protein kinase PAK 4 (Homo sapiens) (UniProt O96013); assay: Inhibition of human recombinant PAK4 at 1 uM using Ulight-RRRSLLE as substrate measured after 30 mins in presence of ATP by LANCE assay relative to control; outline: as §1
[18] = molecular target: Serine/threonine-protein kinase pim-2 (Homo sapiens) (UniProt Q9P1W9); assay: Inhibition of human recombinant PIM2 at 1 uM using CREBtide as substrate measured after 60 mins in presence of ATP by LANCE assay relative to control; outline: as §1
[19] = molecular target: Serine/threonine-protein kinase PLK1 (Homo sapiens) (UniProt P53350); assay: Inhibition of human recombinant PLK1 at 1 uM using Ulight-FLGFTYVAP as substrate measured after 60 mins in presence of ATP by LANCE assay relative to control; outline: as §1
[20] = molecular target: T1, Mitogen-activated protein kinase 14; assay: Inhibition of human recombinant SAPK2A at 1 uM using Ulight-CFFKNIVTPRTPPPSQGK-amide as substrate measured after 30 mins in presence of ATP by LANCE assay relative to control; outline: as §1
[21] = molecular target: Proto-oncogene tyrosine-protein kinase Src (Homo sapiens) (UniProt P12931); assay: Inhibition of human recombinant SRC at 1 uM using Ulight-Poly GAT[EAY(1:1:1)]n as substrate measured after 10 mins in presence of ATP by LANCE assay relative to control; outline: as §1
[22] = Ratio of drug concentration in RjOrl:Swiss CD-1 mouse brain at 10 mg/kg, iv to IC50 for human recombinant full length GSK3beta; format: ADME, organism-based; conditions: in vivo
Outline: (§2)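 Adult male mice received a single 10 mg/kg intravenous dose. After the final plasma sample at 2 h, the mice were sacrificed and brains dissected. Brain concentration was measured by LC-MS and related to the in vitro IC50 values for GSK3β and p38α.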

[23] = Ratio of drug concentration in RjOrl:Swiss CD-1 mouse brain at 10 mg/kg, iv to IC50 for p38alpha MAPK (unknown origin); format: ADME, organism-based; conditions: in vivo; outline: as §2
[24] = molecular target: Aurora kinase A (Homo sapiens) (UniProt O14965); assay: Inhibition of recombinant human Aurora A at 1 uM using Ulight-RRRSLLE substrate incubated for 15 mins in presence of ATP by LANCE assay relative to control

T1 sequence (Q16539 whole entry): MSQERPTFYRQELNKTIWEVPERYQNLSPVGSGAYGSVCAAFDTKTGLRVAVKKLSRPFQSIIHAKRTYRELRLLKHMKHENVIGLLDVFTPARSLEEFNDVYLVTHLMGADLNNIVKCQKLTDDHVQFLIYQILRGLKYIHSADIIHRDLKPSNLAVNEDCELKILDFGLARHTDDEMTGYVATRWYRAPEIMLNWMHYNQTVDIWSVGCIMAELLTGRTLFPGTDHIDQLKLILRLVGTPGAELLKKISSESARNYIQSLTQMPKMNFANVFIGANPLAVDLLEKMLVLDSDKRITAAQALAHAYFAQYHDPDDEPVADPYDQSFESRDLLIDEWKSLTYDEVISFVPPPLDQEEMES
Chain of Hepatocyte growth factor receptor (Homo sapiens) (P08581 whole entry): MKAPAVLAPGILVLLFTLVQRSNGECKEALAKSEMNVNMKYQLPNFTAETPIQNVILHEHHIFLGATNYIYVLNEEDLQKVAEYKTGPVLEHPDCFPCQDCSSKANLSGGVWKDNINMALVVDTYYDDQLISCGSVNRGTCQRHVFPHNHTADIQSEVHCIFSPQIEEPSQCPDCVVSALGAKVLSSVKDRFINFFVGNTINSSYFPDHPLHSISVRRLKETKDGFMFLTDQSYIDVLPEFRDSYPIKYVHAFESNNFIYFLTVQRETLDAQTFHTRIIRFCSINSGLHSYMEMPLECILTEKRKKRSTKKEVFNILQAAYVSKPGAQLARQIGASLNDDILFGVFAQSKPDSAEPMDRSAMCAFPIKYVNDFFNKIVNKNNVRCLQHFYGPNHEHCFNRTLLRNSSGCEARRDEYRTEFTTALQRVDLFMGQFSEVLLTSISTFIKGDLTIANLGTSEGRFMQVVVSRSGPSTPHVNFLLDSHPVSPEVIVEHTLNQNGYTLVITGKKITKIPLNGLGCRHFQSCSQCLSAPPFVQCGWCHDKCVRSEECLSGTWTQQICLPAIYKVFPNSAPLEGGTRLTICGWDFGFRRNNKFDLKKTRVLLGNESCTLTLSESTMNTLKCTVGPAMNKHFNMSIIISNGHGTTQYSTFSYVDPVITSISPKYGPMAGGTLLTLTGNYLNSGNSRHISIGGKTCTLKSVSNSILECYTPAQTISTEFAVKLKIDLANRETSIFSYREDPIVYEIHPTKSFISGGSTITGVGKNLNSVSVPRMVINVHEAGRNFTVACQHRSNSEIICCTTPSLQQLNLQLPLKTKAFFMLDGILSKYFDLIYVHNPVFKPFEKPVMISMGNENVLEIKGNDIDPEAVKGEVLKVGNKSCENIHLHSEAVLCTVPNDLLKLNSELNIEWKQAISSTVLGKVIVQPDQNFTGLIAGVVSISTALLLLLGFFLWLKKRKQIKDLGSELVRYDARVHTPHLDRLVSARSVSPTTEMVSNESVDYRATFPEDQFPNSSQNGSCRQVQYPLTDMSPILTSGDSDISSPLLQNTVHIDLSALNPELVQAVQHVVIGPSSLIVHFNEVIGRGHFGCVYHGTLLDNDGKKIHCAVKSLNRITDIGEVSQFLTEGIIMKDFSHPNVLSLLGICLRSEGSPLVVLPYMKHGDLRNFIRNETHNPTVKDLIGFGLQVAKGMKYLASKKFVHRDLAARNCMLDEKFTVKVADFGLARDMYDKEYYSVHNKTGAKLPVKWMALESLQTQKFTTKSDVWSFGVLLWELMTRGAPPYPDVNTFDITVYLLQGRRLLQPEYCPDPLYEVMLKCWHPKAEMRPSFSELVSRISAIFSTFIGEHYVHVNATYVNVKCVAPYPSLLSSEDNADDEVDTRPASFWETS
Chain of MAP kinase-interacting serine/threonine-protein kinase 2 (Homo sapiens) (Q9HBH9 whole entry, looked up): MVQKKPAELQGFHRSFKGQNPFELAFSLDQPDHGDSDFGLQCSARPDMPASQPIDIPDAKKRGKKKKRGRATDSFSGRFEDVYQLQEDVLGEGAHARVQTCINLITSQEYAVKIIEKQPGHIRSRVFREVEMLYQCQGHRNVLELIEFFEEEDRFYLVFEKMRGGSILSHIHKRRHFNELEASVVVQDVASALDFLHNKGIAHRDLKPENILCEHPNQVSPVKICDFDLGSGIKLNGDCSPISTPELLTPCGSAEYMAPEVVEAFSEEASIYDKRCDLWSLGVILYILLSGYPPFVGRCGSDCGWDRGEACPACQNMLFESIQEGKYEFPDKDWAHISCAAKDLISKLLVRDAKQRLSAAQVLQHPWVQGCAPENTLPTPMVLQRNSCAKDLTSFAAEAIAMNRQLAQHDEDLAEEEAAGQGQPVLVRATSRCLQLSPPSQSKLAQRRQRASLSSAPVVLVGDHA
Chain of Serine/threonine-protein kinase Chk2 (Homo sapiens) (O96017 whole entry): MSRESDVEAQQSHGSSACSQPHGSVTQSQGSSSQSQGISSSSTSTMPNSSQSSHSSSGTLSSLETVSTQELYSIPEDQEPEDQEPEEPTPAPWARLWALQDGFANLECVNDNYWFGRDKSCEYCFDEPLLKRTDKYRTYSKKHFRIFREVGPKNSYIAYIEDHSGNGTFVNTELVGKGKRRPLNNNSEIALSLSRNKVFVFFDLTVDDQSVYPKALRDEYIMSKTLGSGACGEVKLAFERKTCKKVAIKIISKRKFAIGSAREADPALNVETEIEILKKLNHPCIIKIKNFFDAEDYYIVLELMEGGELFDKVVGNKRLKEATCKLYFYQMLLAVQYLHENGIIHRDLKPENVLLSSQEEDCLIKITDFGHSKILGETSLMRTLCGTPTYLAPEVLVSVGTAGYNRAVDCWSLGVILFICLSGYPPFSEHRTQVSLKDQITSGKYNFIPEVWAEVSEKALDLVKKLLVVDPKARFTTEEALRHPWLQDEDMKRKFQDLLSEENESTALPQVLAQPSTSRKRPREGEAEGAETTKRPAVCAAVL
Chain of Mitogen-activated protein kinase 8 (Homo sapiens) (P45983 whole entry): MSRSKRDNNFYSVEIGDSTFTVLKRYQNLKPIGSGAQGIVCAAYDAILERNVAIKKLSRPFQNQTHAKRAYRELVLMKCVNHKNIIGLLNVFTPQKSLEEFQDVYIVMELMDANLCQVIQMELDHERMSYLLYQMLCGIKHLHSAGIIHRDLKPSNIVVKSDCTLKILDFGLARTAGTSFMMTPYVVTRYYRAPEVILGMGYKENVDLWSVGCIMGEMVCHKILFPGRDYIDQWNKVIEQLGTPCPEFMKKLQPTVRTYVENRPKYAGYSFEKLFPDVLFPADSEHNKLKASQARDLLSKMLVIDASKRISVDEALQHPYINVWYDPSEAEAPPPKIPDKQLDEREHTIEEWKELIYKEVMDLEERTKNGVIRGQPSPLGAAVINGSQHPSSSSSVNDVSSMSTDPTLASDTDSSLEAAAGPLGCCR
Chain of Proto-oncogene tyrosine-protein kinase Src (Homo sapiens) (P12931 2-536 limits assumed): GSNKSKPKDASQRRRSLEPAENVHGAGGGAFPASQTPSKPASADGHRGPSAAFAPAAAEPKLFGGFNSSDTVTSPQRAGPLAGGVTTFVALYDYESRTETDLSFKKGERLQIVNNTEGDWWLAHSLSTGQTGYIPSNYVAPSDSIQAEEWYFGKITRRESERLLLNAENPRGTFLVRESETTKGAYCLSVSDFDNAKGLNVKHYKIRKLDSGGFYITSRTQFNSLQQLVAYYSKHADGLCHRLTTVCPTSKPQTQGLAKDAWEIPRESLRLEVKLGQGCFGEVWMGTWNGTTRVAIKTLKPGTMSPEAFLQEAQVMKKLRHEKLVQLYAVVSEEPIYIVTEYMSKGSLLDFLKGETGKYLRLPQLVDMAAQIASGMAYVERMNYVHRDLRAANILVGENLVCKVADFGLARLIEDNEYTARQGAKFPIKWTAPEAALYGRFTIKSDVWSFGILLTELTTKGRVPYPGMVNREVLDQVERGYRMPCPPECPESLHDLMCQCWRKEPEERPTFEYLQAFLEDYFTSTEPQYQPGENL
Chain of Glycogen synthase kinase-3 beta (P49841 whole entry, looked up): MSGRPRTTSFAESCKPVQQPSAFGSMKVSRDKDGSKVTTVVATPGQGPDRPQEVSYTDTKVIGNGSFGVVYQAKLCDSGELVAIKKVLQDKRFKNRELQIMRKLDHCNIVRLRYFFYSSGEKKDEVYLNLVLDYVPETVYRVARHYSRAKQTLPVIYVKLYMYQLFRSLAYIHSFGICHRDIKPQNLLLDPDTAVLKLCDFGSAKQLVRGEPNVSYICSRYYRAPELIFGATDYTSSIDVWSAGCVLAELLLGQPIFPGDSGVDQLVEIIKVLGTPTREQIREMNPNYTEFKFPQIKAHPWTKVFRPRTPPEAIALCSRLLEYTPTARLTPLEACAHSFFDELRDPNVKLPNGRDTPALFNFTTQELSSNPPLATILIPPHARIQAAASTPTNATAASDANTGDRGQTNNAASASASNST
Chain of Serine/threonine-protein kinase PAK 4 (Homo sapiens) (O96013 whole entry, looked up): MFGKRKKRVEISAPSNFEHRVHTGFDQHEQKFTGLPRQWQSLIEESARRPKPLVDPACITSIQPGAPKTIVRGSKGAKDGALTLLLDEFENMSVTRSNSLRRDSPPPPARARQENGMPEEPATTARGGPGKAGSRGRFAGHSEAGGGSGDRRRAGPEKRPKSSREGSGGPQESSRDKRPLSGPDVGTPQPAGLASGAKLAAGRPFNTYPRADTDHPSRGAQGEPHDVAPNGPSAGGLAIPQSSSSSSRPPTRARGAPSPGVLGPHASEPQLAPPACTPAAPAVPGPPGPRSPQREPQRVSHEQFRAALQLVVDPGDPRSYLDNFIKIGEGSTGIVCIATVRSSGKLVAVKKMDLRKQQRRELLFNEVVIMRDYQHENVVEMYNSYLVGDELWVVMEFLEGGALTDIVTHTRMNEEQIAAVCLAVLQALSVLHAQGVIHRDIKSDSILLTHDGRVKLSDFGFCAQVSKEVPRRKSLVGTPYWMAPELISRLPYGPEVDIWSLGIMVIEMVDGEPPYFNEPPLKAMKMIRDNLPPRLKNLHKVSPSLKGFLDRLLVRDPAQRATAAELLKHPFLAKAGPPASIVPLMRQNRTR

For `CCc1nc(-c2ccc(F)cc2)c(-c2ccnc(NC(=O)C3CC3)c2)[nH]1`, the IC50 [1] was 16 nM, the remaining at 20 min [2] was 93.4% and the remaining at 1 h [3] was 95.2%. It also gave a remaining at 2 h [4] of 96.4%, a concentration at 10 min [5] of 850 ng/mL and an inhibition at 10 µM (CYP2C9) of 83.6%. The solubility at 1 h [6] was 155 µg/mL (≈ 442 µM), the inhibition [7] was -2.55% and the inhibition [8] was -9.7%. For the same compound, the inhibition [9] was 97%, the inhibition [10] was -2.16% and the inhibition [11] was 4.24%. The inhibition [12] was 24.8%, the inhibition [13] was 78.3% and the inhibition [14] was 54.9%. The inhibition [15] was 1.16%, the inhibition [16] was -1.98% and the inhibition [17] was 4.82%. It also gave an inhibition [18] of -0.24%, an inhibition [19] of 2.78% and an inhibition [20] of 93.6%. For the same compound, the inhibition [21] was 51.6%, the Ratio [22] was 1.1 and the Ratio [23] was 2.5. It also gave an inhibition [24] of 2.76%.
